Assay results taken from ChEMBL document CHEMBL1137715, “A facile synthesis of alpha,alpha'-(EE)-bis(benzylidene)-cycloalkanones and their antitubercular evaluations” (2009).
Converted amounts (≈) assume the structure as drawn. The source made the active and inactive calls. The rule behind the calls is not given here.

Assays:
[1] = system: Mycobacterium tuberculosis; assay: Antitubercular activity against Mycobacterium tuberculosis H37Ra after 5 days by microplate alamar blue assay; type: functional; conditions: 120 h
Procedure, shortened: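 Microplate Alamar Blue assay on M. tuberculosis H37Ra. A log-phase culture was diluted to a final OD550 nm of 0.05 in Sauton's medium. Test compounds in DMSO were dispensed into 96-well plates, with two-fold dilutions in the initial screen.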

[2] = system: Mycobacterium tuberculosis; assay: Antitubercular activity against Mycobacterium tuberculosis H37Rv after 24 hrs by agar microdilution method; type: functional
Procedure, shortened: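 Agar microdilution on M. tuberculosis H37Rv. Two-fold compound dilutions were made in 7H10 agar with OADC. Inoculum came from L–J medium, harvested in 0.85% saline with 0.05% Tween-80. Slants were held 24 h at 37 °C, then streaked with 5×10^4 bacilli per tube and incubated at 37 °C for 30 days. MIC was the concentration giving complete colony inhibition versus medium-only control.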

Sporothrix schenckii = assay: Antimicrobial activity against Sporothrix schenckii after 72 hrs by standard microbroth dilution technique; type: functional
[3] = system: Trichophyton mentagrophytes; assay: Antimicrobial activity against Trichophyton mentagrophytes after 96 hrs by standard microbroth dilution technique; type: functional
Escherichia coli = assay: Antimicrobial activity against Escherichia coli ATCC 9637 after 24 hrs by standard microbroth dilution technique; type: functional, organism-based
Pseudomonas aeruginosa = assay: Antimicrobial activity against Pseudomonas aeruginosa ATCC BAA-427 after 24 hrs by standard microbroth dilution technique; type: functional, organism-based
Staphylococcus aureus = assay: Antimicrobial activity against Staphylococcus aureus ATCC 25923 after 24 hrs by standard microbroth dilution technique; type: functional, organism-based
Klebsiella pneumoniae = assay: Antimicrobial activity against Klebsiella pneumoniae ATCC 27736 after 24 hrs by standard microbroth dilution technique; type: functional, organism-based
Candida albicans = assay: Antimicrobial activity against Candida albicans ATCC 1405B after 48 hrs by standard microbroth dilution technique; type: functional
Cryptococcus neoformans = assay: Antimicrobial activity against Cryptococcus neoformans after 72 hrs by standard microbroth dilution technique; type: functional
Aspergillus fumigatus = assay: Antimicrobial activity against Aspergillus fumigatus after 72 hrs by standard microbroth dilution technique; type: functional
Candida parapsilosis = assay: Antimicrobial activity against Candida parapsilosis ATCC 22019 after 48 hrs by standard microbroth dilution technique; type: functional; conditions: Lodderomyces parapsilosis, ATCC 22019, 48 h

| Structure (SMILES) | MIC [1] [mg/L] | MIC [2] [mg/L] | MIC (Sporothrix schenckii) [mg/L] | MIC [3] [mg/L] | Activity (Escherichia coli) | Activity (Pseudomonas aeruginosa) | Activity (Staphylococcus aureus) | Activity (Klebsiella pneumoniae) | MIC (Candida albicans) [mg/L] | MIC (Cryptococcus neoformans) [mg/L] | MIC (Aspergillus fumigatus) [mg/L] | MIC (Candida parapsilosis) [mg/L] |
| --- | --- | --- | --- | --- | --- | --- | --- | --- | --- | --- | --- | --- |
| O=C1/C(=C/c2ccc(Br)cc2)CCC/C1=C\c1ccc(Br)cc1 | 1.56 (≈ 3.61 µM) | 12.5 (≈ 28.9 µM) | 25 (≈ 57.8 µM) | 12.5 (≈ 28.9 µM) | inactive | inactive | inactive | inactive | – | – | – | – |
| O=C1CCCCC1C(O)c1ccc([N+](=O)[O-])cc1 (stereo not given) | > 12.5 | 12.5 (≈ 50.1 µM) | – | – | inactive | inactive | inactive | inactive | > 50 | > 50 | > 50 | > 50 |
| NNC(=O)c1ccncc1 [ISONIAZID] | – | 0.75 (≈ 5.47 µM) | – | – | – | – | – | – | – | – | – | – |
| O=C1/C(=C/c2ccc(F)cc2)CCC/C1=C\c1ccc(F)cc1 | 12.5 (≈ 40.3 µM) | > 12.5 | – | – | inactive | inactive | inactive | inactive | > 50 | > 50 | > 50 | > 50 |
| COc1ccc(/C=C2\CCCC/C(=C\c3ccc(OC)cc3)C2=O)cc1 | 6.25 (≈ 17.9 µM) | > 12.5 | – | – | inactive | inactive | inactive | inactive | > 50 | > 50 | > 50 | > 50 |
| O=C1/C(=C/c2ccc(Cl)cc2)CCCC/C1=C\c1ccc(Cl)cc1 | > 12.5 | > 12.5 | – | – | inactive | inactive | inactive | inactive | > 50 | > 50 | > 50 | > 50 |
| COc1ccc(/C=C2\CC/C(=C\c3ccc(OC)c(OC)c3)C2=O)cc1OC | > 12.5 | > 12.5 | – | – | inactive | inactive | inactive | inactive | > 50 | > 50 | > 50 | > 50 |
| O=C1CCCCC1C(O)c1ccccc1[N+](=O)[O-] (stereo not given) | > 12.5 | > 12.5 | – | – | inactive | inactive | inactive | inactive | > 50 | > 50 | > 50 | > 50 |
| COc1ccc(/C=C2\CCC/C(=C\c3ccc(OC)c(OC)c3)C2=O)cc1OC | > 12.5 | > 12.5 | – | – | inactive | inactive | inactive | inactive | > 50 | > 50 | > 50 | > 50 |
| O=C1/C(=C/c2ccc(Br)cc2)CCCC/C1=C\c1ccc(Br)cc1 | > 12.5 | > 12.5 | – | – | inactive | inactive | inactive | inactive | > 50 | > 50 | > 50 | > 50 |
| O=[N+]([O-])c1ccc(/C=C2\CCC/C(=C\c3ccc([N+](=O)[O-])cc3)C2O)cc1 | > 12.5 | > 12.5 | – | – | inactive | inactive | inactive | inactive | > 50 | > 50 | > 50 | > 50 |
| COc1ccc(/C=C2\CCCC/C(=C\c3ccc(OC)c(OC)c3)C2=O)cc1OC | > 12.5 | > 12.5 | – | – | inactive | inactive | inactive | inactive | > 50 | > 50 | > 50 | > 50 |
| COc1cc(/C=C2\CCC/C(=C\c3cc(OC)c(OC)c(OC)c3)C2=O)cc(OC)c1OC | > 12.5 | > 12.5 | – | – | inactive | inactive | inactive | inactive | > 50 | > 50 | > 50 | > 50 |
| O=C1CCCCC1C(O)c1ccc(Br)cc1 (stereo not given) | > 12.5 | 12.5 (≈ 44.1 µM) | – | – | inactive | inactive | inactive | inactive | > 50 | > 50 | > 50 | > 50 |
| O=C1/C(=C/c2ccccc2)CCC/C1=C\c1ccccc1 [2,6-DIBENZYLIDENECYCLOHEXANONE] | > 12.5 | 6.25 (≈ 22.8 µM) | – | – | inactive | inactive | inactive | inactive | > 50 | > 50 | > 50 | > 50 |
| CC[C@@H](CO)NCCN[C@@H](CC)CO [ETHAMBUTOL] | – | 3.25 (≈ 15.9 µM) | – | – | – | – | – | – | – | – | – | – |
| OC1/C(=C/c2ccc(Br)cc2)CCC/C1=C\c1ccc(Br)cc1 (stereo not given) | > 12.5 | 12.5 (≈ 28.8 µM) | – | – | inactive | inactive | inactive | inactive | > 50 | > 50 | > 50 | > 50 |
| O=C1/C(=C/c2ccc3ccccc3c2)CCC/C1=C\c1ccc2ccccc2c1 | > 12.5 | > 12.5 | – | – | inactive | inactive | inactive | inactive | > 50 | > 50 | > 50 | > 50 |
| O=C1/C(=C/c2ccc(Cl)cc2)CCC/C1=C\c1ccc(Cl)cc1 | > 12.5 | > 12.5 | – | – | inactive | inactive | inactive | inactive | > 50 | > 50 | > 50 | > 50 |
| O=C1/C(=C/c2ccc([N+](=O)[O-])cc2)CCC/C1=C\c1ccc([N+](=O)[O-])cc1 | 3.12 (≈ 8.56 µM) | 12.5 (≈ 34.3 µM) | – | – | inactive | inactive | inactive | inactive | > 50 | > 50 | > 50 | > 50 |
| O=C1/C(=C/c2ccco2)CCC/C1=C\c1ccco1 | > 12.5 | > 12.5 | – | – | inactive | inactive | inactive | inactive | > 50 | > 50 | > 50 | > 50 |
| O=C1/C(=C/c2ccc(OCc3ccccc3)cc2)CCC/C1=C\c1ccc(OCc2ccccc2)cc1 | > 12.5 | > 12.5 | – | – | inactive | inactive | inactive | inactive | > 50 | > 50 | > 50 | > 50 |
| O=C1CCCCC1C(O)c1cccc([N+](=O)[O-])c1 (stereo not given) | > 12.5 | 12.5 (≈ 50.1 µM) | – | – | inactive | inactive | inactive | inactive | > 50 | > 50 | > 50 | > 50 |
